Tests used:
[1] = system: Human immunodeficiency virus 1; experiment: Antiretroviral activity against HIV-1 3B infected in human CEM/0 cells expressing thymidine kinase assessed as inhibition of virus-induced giant cell formation after 4 to 5 days by microscopic analysis; assay type: functional, organism-based; settings: Human immunodeficiency virus 1, 3B, CCRF-CEM
Outline: (§1)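 CEM cells (~3 × 10⁵/mL; wild-type or thymidine kinase-deficient) infected with 100 CCID₅₀/mL HIV-1(IIIB) or HIV-2(ROD) with serial compound dilutions; 4–5 days at 37 °C, humidified CO₂. Syncytium (giant cell) formation scored microscopically; EC₅₀ = concentration inhibiting giant cell formation by 50%. Means of at least 2–3 independent experiments.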

[2] = system: Human immunodeficiency virus 2; experiment: Antiretroviral activity against HIV-2 ROD infected in human CEM/0 cells expressing thymidine kinase assessed as inhibition of virus-induced giant cell formation after 4 to 5 days by microscopic analysis; assay type: functional, organism-based; settings: Human immunodeficiency virus 2, ISOLATE ROD, CCRF-CEM; outline: as §1
[3] = system: Human immunodeficiency virus 2; experiment: Antiretroviral activity against HIV-2 ROD infected in thymidine kinase-deficient human CEM cells assessed as inhibition of virus-induced giant cell formation after 4 to 5 days by microscopic analysis; assay type: functional, organism-based; settings: Human immunodeficiency virus 2, ISOLATE ROD, CCRF-CEM; outline: as §1
CCRF-CEM [4] = experiment: Cytostatic activity against human CEM/0 cells expressing thymidine kinase assessed as inhibition of cell proliferation after 48 hrs by Coulter counter analysis; assay type: functional, cell-based
Outline: (§2)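 Tumour cells ((5–7.5) × 10⁴ per well) grown with test compound for 48 h at 37 °C, humidified CO₂; cells counted by Coulter counter. IC₅₀ = concentration inhibiting proliferation by 50%. Means of at least 2–3 independent experiments.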

CCRF-CEM [5] = experiment: Cytostatic activity against thymidine kinase-deficient human CEM cells assessed as inhibition of cell proliferation after 48 hrs by Coulter counter analysis; assay type: functional, cell-based; outline: as §2
L1210 = experiment: Cytostatic activity against mouse L1210 cells assessed as inhibition of cell proliferation after 48 hrs by Coulter counter analysis; assay type: functional, cell-based; settings: L1210, 48 h; outline: as §2
[6] = Cytostatic activity against human CEM/0 cells expressing thymidine kinase assessed as inhibition of cell proliferation at EC50 after 48 hrs by Coulter counter analysis; assay type: cell-based; settings: ccrf-cem
CCRF-CEM [7] = experiment: Cytostatic activity against thymidine kinase-deficient human CEM cells assessed as inhibition of cell proliferation at EC50 after 48 hrs by Coulter counter analysis; assay type: cell-based
[8] = system: Human immunodeficiency virus 2; experiment: Ratio of EC50 for HIV-2 ROD infected in thymidine kinase-deficient human CEM cells to EC50 for HIV-2 ROD infected in human CEM/0 cells expressing thymidine kinase; assay type: functional, ISOLATE ROD, CCRF-CEM

Structure (SMILES) | EC50 [1] [µM] | EC50 [2] [µM] | EC50 [3] [µM] | IC50 (CCRF-CEM [4]) [µM] | IC50 (CCRF-CEM [5]) [µM] | IC50 (L1210) [µM] | Activity [6] | Activity (CCRF-CEM [7]) | Ratio EC50 [8]
COC(=O)[C@H](C)NP(=O)(OC[C@H]1O[C@@H](n2cc(C)c(=O)[nH]c2=O)C[C@@H]1F)Oc1ccccc1 (some centres undefined) | 0.55 | 1.3 | 4.7 | > 250 | > 250 | 8.2 |  |  | 
CCOC(=O)[C@H](C)NP(=O)(OC[C@H]1O[C@@H](n2cc(C)c(=O)[nH]c2=O)C[C@@H]1F)Oc1ccccc1 (some centres undefined) | 0.1 | 0.24 | 1.3 | > 250 | > 250 | 4.4 |  |  | 
Cc1cn([C@H]2C[C@H](F)[C@@H](COP(=O)(N[C@@H](C)C(=O)OC3CCCCC3)Oc3cccc4ccccc34)O2)c(=O)[nH]c1=O (some centres undefined) | 0.048 | 0.14 | 2 | 13 | 20 | 2.9 | Non-toxic | Non-toxic | 
Cc1cn([C@H]2C[C@H](F)[C@@H](COP(=O)(N[C@@H](C)C(=O)OCC(C)(C)C)Oc3cccc4ccccc34)O2)c(=O)[nH]c1=O (some centres undefined) | 0.032 | 0.08 | 0.87 | 14 | 20 | 1.9 | Non-toxic | Non-toxic | 10
Cc1cn([C@H]2C[C@H](F)[C@@H](COP(=O)(N[C@@H](C)C(=O)OCc3ccccc3)N[C@@H](C)C(=O)OCc3ccccc3)O2)c(=O)[nH]c1=O | 0.036 | 0.13 | 1 | 17 | 22 | 1.2 | Non-toxic | Non-toxic | 
Cc1cn([C@H]2C[C@H](F)[C@@H](CO)O2)c(=O)[nH]c1=O [ALOVUDINE] | 0.0062 | 0.018 | > 50 | 39 | > 250 | 0.081 |  |  | > 1000

More lines, in order of falling EC50 [1], values ahead:

EC50 [1] [µM] | EC50 [2] [µM] | EC50 [3] [µM] | Structure (SMILES) | IC50 (CCRF-CEM [4]) [µM] | IC50 (CCRF-CEM [5]) [µM] | IC50 (L1210) [µM] | Activity [6] | Activity (CCRF-CEM [7]) | Ratio EC50 [8]
2.3 | 4.7 | > 50 | Cc1cn([C@H]2C[C@H](F)[C@@H](COP(=O)(N[C@@H](C)C(=O)OC(C)(C)C)Oc3cccc4ccccc34)O2)c(=O)[nH]c1=O (some centres undefined) | 148 | > 250 | 36 |  |  | 
0.75 | 1.1 | 28 | Cc1cn([C@H]2C[C@H](F)[C@@H](COP(=O)(N[C@@H](C)C(=O)OC(C)C)Oc3ccccc3)O2)c(=O)[nH]c1=O (some centres undefined) | 145 | > 250 | 23 |  |  | 
0.65 | 1.6 | 89 | COP(=O)(N[C@@H](C)C(=O)OCc1ccccc1)OC[C@H]1O[C@@H](n2cc(C)c(=O)[nH]c2=O)C[C@@H]1F (some centres undefined) | 100 | > 250 | 43 |  |  | 
0.56 | 1 | > 50 | Cc1cn([C@H]2C[C@H](F)[C@@H](COP(=O)(N[C@@H](C)C(=O)OC(C)C)Oc3cccc4ccccc34)O2)c(=O)[nH]c1=O (some centres undefined) | 206 | > 250 | 24 |  |  | 
0.43 | 0.65 | 3 | COC(=O)[C@H](C)NP(=O)(OC[C@H]1O[C@@H](n2cc(C)c(=O)[nH]c2=O)C[C@@H]1F)Oc1cccc2ccccc12 (some centres undefined) | 66 | 112 | 3 |  |  | 
0.29 | 0.9 | > 50 | Cc1cn([C@H]2C[C@H](F)[C@@H](COP(=O)(N[C@@H](C)C(=O)OC(C)(C)C)Oc3ccccc3)O2)c(=O)[nH]c1=O (some centres undefined) | 124 | > 250 | 6.3 |  |  | 
0.16 | 0.18 | 5.2 | CCOC(=O)[C@H](C)NP(=O)(OC[C@H]1O[C@@H](n2cc(C)c(=O)[nH]c2=O)C[C@@H]1F)Oc1cccc2ccccc12 (some centres undefined) | 81 | 138 | 6 |  |  | 
0.13 | 0.18 | 2 | Cc1cn([C@H]2C[C@H](F)[C@@H](COP(=O)(N[C@@H](C)C(=O)OCc3ccccc3)Oc3ccccc3)O2)c(=O)[nH]c1=O (some centres undefined) | 117 | 172 | 5.8 |  |  | 
0.12 | 0.18 | 2.1 | Cc1cn([C@H]2C[C@H](F)[C@@H](COP(=O)(N[C@@H](C)C(=O)OCc3ccccc3)Oc3cccc4ccccc34)O2)c(=O)[nH]c1=O (some centres undefined) | 54 | 57 | 5.2 |  |  | 
0.017 | 0.045 | 20 | Cc1cn([C@H]2C[C@H](F)[C@@H](COP(=O)(N[C@@H](C)C(=O)OCC(C)(C)C)N[C@@H](C)C(=O)OCC(C)(C)C)O2)c(=O)[nH]c1=O | 66 | 43 | 3.8 |  |  | 

— ChEMBL document CHEMBL3259711, “Synthesis, anti-HIV and cytostatic evaluation of 3'-deoxy-3'-fluorothymidine (FLT) pro-nucleotides” (Bioorg Med Chem Lett, 2014)
